Source: PubChem (several laboratories)
PG9 Ab binder: small molecules binding HIV-1 gp120 antibody PG9; inhibition, % at 6.7 µM; 0.43% of 360,000 active; AID 624416; TR-FRET gp120-PG9 antibody binding; in the data active = inhibition above about 8.5%
NR2E3 ag-1: agonists of human nuclear receptor NR2E3. AID 2300. Q9Y5X4. inhibition of corepressor binding, % at 4.78 µM. 0.12% of 320,000 active. GST-NR2E3/biotin-RetCOR TR-FRET, 1536-well;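 active = percent inhibition above the cutoff of mean plus 3 SD of all tested compounds, set per screening campaign, cut at about 20% in these data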;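 note: 0% = DMSO wells and 100% = biotin wells as full block of FRET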
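Format: 1536-well format; test system: GST-NR2E3 and biotin-RetCOR proteins; read-out basis: percent inhibition of TR-FRET ratio; timing: 5 h incubation at 4 °C; detection: time-resolved FRET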
NR1D1 modulator: Rev-erb alpha (human) modulation. P20393. Rev-erbα–FITC-DNA binding, fluorescence polarization, 90 min. activity, % at 10 µM. 0.79% of 370,000 active. AID 1259318;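 active = activity above about 14%, limit read from the data; passing the limit was not always enough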;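 note: 0% = DMSO wells with 35 nM protein and 100% = DMSO wells with 750 nM protein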
NR2E3 ag-2: human photoreceptor-specific nuclear receptor agonism; Q9Y5X4; CHO-S Gal4-NCOR/VP16-NR2E3 two-hybrid, luciferase; inhibition of corepressor binding, % at 3.98 µM; 0.35% of 360,000 active; AID 602229;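 active = inhibition above the mean of all tested compounds plus 3 SD, cut at about 70% in these data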;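 note: 0% = DMSO with NR2E3 transfected cells and 100% = cells lacking NR2E3 construct; higher means lower luciferase signal from less NR2E3 corepressor binding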
NR2E3 agonist cf: NR2E3 (human) agonism, confirmation. activation (reported as inhibition), % at 3.98 µM. cell-free NR2E3 corepressor release, TR-FRET, 5 h. shares compounds with NR2E3 ag-1. 39% of 360 active; in the data active = activation above about 20%
PPARg-NCOR2 ag: PPARg-NCOR2 interaction agonism, NR2E3 counter-screen; AID 504787; TR-FRET PPARg-NCOR2 coregulator interaction, biochemical; inhibition, % at 3.98 µM; 45% of 360 active; shares compounds with NR2E3 ag-1; in the data active = inhibition above about 20%;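 note: 0% = DMSO vehicle and 100% = wells without protein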
Numbers without * were called inactive; nt = not tested or not shown. A selection: hits, their analogues and other compounds. The true share with any hit is near 1.5%.

SMILES | PG9 Ab binder | NR2E3 ag-1 | NR1D1 modulator | NR2E3 ag-2 | NR2E3 agonist cf | PPARg-NCOR2 ag
COc1ccc(OCc2nc3c4cc(OC)c(OC)cc4nc(=S)n3[nH]2)cc1 | 0.1 | 21.1* | 2.2 | 17.8 | 6.5 | 10.7
CCOC(=O)CC[C@@H]1CC[C@]2(CCCN(C(=O)c3ccc4ccccc4n3)C2)O1 | nt | nt | 5.1 | nt | nt | nt
COc1cc2c(cc1NC(=O)CCCN1C(=O)CCC1=O)oc1ccccc12 | 0.6 | 0.1 | -5.5 | -45.0 | nt | nt
CCC1(C)Cc2c(sc3nc(SC)[nH]c(=S)c23)CO1 (stereo not given) | nt | 21.7* | nt | nt | -5.4 | 48.1*
O=C(NCc1ccccc1)c1cnc(Cc2c[nH]c3ccccc23)c(I)c1 | -1.8 | nt | 1.7 | 14.7 | nt | nt
Nc1ccc2nc(-c3ccc(-c4nc5ccc(N)cc5[nH]4)cc3)[nH]c2c1 | 0.8 | 23.6* | 13.1 | nt | 10.0 | 3.6
COc1ccc(OC)c(C2C(C(=O)c3cc4ccccc4o3)=C(O)C(=O)N2c2cc(C)on2)c1 (stereo not given) | 6.1 | 24.0* | -4.9 | -28.0 | 17.2 | 11.2
CCCOc1ccc(C2C(C(=O)c3ccc(C)o3)=C(O)C(=O)N2Cc2ccco2)cc1OCC (stereo not given) | 7.2 | 23.7* | 8.3 | -5.2 | 6.2 | 6.2
NNc1nc2c(-c3cccc(C(F)(F)F)c3)nnn2c2ccccc12 | -0.6 | nt | 0.7 | -13.2 | nt | nt
CN(C(=O)c1ccc(NC(=O)Cc2ccc(NC(=O)C3CCN(C(=O)c4ccccc4)CC3)cc2)cc1)C1CC1 | -0.3 | 20.8* | -2.9 | -24.4 | 1.2 | -4.0
CC1COc2c(N3CCN(C)CC3)c(F)cc3c(=O)c(C(=O)O)cn1c23 (stereo not given) | 0.7 | 9.2 | -4.2 | -27.7 | nt | nt
Cc1cc(C2C(C#N)=C(N)SC(N)=C2C#N)c(C)s1 | nt | 23.6* | nt | 6.5 | 11.2 | 38.4*
O=C(OCc1cn(Cc2c(F)cccc2F)nn1)N1CCOCC1 | nt | nt | -0.1 | nt | nt | nt
CC(C)C(=O)N1CCN(c2ccccc2NC(=S)NC(=O)c2ccco2)CC1 | -0.4 | -3.2 | -2.5 | -15.8 | nt | nt
CCCCC(=O)Nc1ncc(Br)s1 | nt | 32.4* | 5.3 | 15.6 | -2.1 | -3.8
Cc1ccc(C(=O)C2=C(O)C(=O)N(Cc3ccccc3)C2c2cccnc2)o1 (stereo not given) | nt | 39.8* | 0.2 | -58.5 | 4.8 | 12.2
Cc1ccc(N2CSC3=C(C#N)C(c4cccs4)CC(=O)N3C2)cc1 (stereo not given) | 3.3 | 24.1* | 3.5 | -30.2 | -5.5 | 9.2
COC(=O)CCCCC1SCC2NC(=O)NC21O (stereo not given) | 0.3 | 76.4* | nt | -22.2 | 79.6* | 80.3*
O=C(NNc1ccccc1)c1ccccc1 | -1.4 | nt | 2.3 | 37.3 | nt | nt
CCNC(=O)C1(C)CCN(C(=O)c2cccc(C(F)(F)F)c2)C1 (stereo not given) | -0.9 | nt | -1.7 | -11.1 | nt | nt
COCCOC1CCN(C(=O)c2cc(COc3ccc(-n4cncn4)cc3)on2)CC1 | 0.9 | 3.8 | -5.0 | 14.3 | nt | nt
CCOc1ccc(/C(O)=C2/C(=O)C(=O)N(CCOCCO)C2c2ccc(F)cc2)cc1 (stereo not given) | 7.6 | 19.9* | 0.2 | 12.6 | 13.6 | 7.2
O=C(C1=C(O)C(=O)N(Cc2ccco2)C1c1ccccc1)c1cccs1 (stereo not given) | 3.7 | 20.2* | -1.3 | -6.7 | 2.4 | 8.3
CCc1cc2c(=O)n(-c3ccccc3)c(=S)[nH]c2s1 | 2.0 | 23.0* | -2.8 | -4.6 | 1.2 | -2.0
CCCC(=O)NC(c1cccs1)c1cc([N+](=O)[O-])c2cccnc2c1O (stereo not given) | -3.0 | -1.6 | 9.1 | 16.5 | nt | nt
SMILES | PG9 Ab binder | NR2E3 ag-1 | NR1D1 modulator | NR2E3 ag-2 | NR2E3 agonist cf | PPARg-NCOR2 ag
NC(=O)CSc1ncnc2c1oc1ccccc12 | -14.2 | -1.1 | -3.1 | -5.9 | nt | nt
C[C@H](CCC(=O)O)[C@H]1CCC2C3C(CC[C@@]21C)[C@@]1(C)CC[C@@H](O)C[C@H]1C[C@@H]3O (stereo not given in full) | nt | nt | -3.2 | nt | nt | nt
Cc1cc(C(=O)O)ccc1-n1c(C)ccc1C | nt | 21.4* | nt | nt | 22.8* | -3.8
O=C(OCC#CCSc1nnc(-c2cccc3ccccc23)o1)C1CCCC1 | nt | nt | -5.3 | nt | nt | nt
C=CCNC(=O)CSc1nc2sccc2c(=O)n1-c1ccccc1 | -1.3 | 23.1* | 6.8 | 9.4 | -4.7 | -6.1
O=C(OCc1cn(Cc2cc(F)ccc2F)nn1)N1CCOCC1 | nt | nt | 7.5 | nt | nt | nt
O=C(CSc1nc2ccccc2c(=O)n1-c1ccccc1Cl)Nc1cccc(S(=O)(=O)N2CCOCC2)c1 | -2.9 | 25.2* | 12.8 | -6.8 | -5.7 | -7.7
O=C(CSc1ncnc2ccccc12)Nc1cccc(S(=O)(=O)N2CCOCC2)c1 | -3.5 | 1.8 | 0.0 | -10.8 | nt | nt
CCOC(=O)c1ccc(N2CSC3=C(C#N)C(c4cccs4)CC(=O)N3C2)cc1 (stereo not given) | 0.5 | 26.8* | -3.9 | -11.3 | -5.1 | 37.6*
COc1ccc(NC(=O)NC2CCN(S(=O)(=O)c3ccc(F)cc3)CC2)cc1OC | nt | nt | -4.7 | nt | nt | nt
Cc1ccc(OCc2nnc(SCC(=O)Nc3ccc(S(N)(=O)=O)cc3)n2-c2ccc(Cl)cc2)cc1 | nt | nt | -0.2 | nt | nt | nt
COC(=O)[C@]12C[C@H](CC(=O)NCc3ccccc3)C(=O)N(Cc3cccc4ccccc34)C1=C[C@H](C1CCCC1)O[C@@H]2C | nt | nt | 0.2 | nt | nt | nt
COc1ccccc1C(=O)NC1CCCCN(Cc2ccc(C)cc2)C1=O (stereo not given) | nt | nt | -5.8 | nt | nt | nt
COC(=O)c1c(Cl)c2n3ccccc3c(C)c(-c3ccccc3)c-2c1C(=O)OC | 6.3 | 61.0* | 3.0 | -0.6 | 68.6* | 69.8*
COc1ccc(S(=O)(=O)N2CCC(c3nc4ccccc4o3)CC2)c(OC)c1 | nt | nt | 2.9 | nt | nt | nt
O=C(O)c1ccc(-n2cccc2/C=C2/SC(=O)N(CC(=O)N3CCCC3)C2=O)cc1 | -1.9 | 20.6* | -20.4 | -54.3 | 18.2 | 6.5
Cn1c(=O)c2c(SCC(=O)NCc3ccco3)nc(-c3ccccc3Cl)nc2n(C)c1=O | -1.0 | 0.5 | -3.0 | -30.4 | nt | nt
CCC(CNc1cc(OC)cc2cccnc12)NC1CCCCC1 (stereo not given) | -4.8 | 20.9* | -23.0 | -9.6 | -4.0 | -6.0
